Experimental data as given in PMC9968262 (American Journal of Clinical Dermatology, 2022).
“And” between values parts separate entries of the source, which are not always exact repeats. Equal entries are not always repeated. Where two headings read alike, the source gives them in different places.

Key:
Phase I/IIa study [1] = type: in vivo, human; settings: for plasma concentration, mean (SD): Day 28; for concentration at 24 h / concentration at 28 days: human, plasma, topical
Procedure, shortened: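 Cohort 2 was double-blind and vehicle-controlled: 0.15% or 0.5% cream once daily for 28 days. Patients had psoriasis for >6 months and ≤5% BSA involvement. Day 28 plasma was drawn before application and at 1, 2, 4, 6 and 24 h after the last dose. Parent and N-oxide were quantified by validated LC-MS/MS (LLOQ 0.100 ng/mL).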

DERMIS-1 = type: in vivo, human; settings: for Week 4 extrapolated AUC24, h*ng/mL / Week 8 extrapolated AUC24, h*ng/mL: predose concentration x 24, mean (SD)
Procedure, shortened: (§1)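 Patients with chronic plaque psoriasis covering 2–20% BSA were randomized 2:1 (double-blind) to 0.3% cream or vehicle. Cream was applied once daily for 8 weeks, including to new lesions. Predose (Ctrough) plasma was sampled at Baseline, Week 4 and Week 8. Parent and N-oxide were measured by validated LC-MS/MS (LLOQ 0.100 ng/mL). AUC24 = observed predose concentration × 24.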

[2] = cited from earlier work; for peak plasma concentration (Cmax): healthy volunteers; for elimination half-life: roflumilast administered orally
Phase I/IIa study [3] = type: in vivo, human; settings: for skin samples with measurable (quantifiable) level: N = 27 skin samples; for Kp at 24 h / concentration at 24 h / concentration at 28 days: human, topical; for Kp at 24 h: skin (punch biopsy) / plasma; for concentration at 24 h / concentration at 28 days: skin (punch biopsy)
[4] = system: phosphodiesterase 4 (PDE4); settings: active metabolite; cited from earlier work
Maximal usage PK study = type: in vivo, human; settings: for steady state achieved by: plasma concentrations, roflumilast cream 0.3% once daily; for Tmax, h (min–max): plasma, Day 15, roflumilast cream 0.3% daily topical, mean (min–max)
Procedure, shortened: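 Open-label, single-arm, 2-week maximal-use study: 0.3% cream at 2 mg/cm2 once each evening to all plaques except the scalp. Subjects were adolescents 12–17 y (≥10% BSA) and adults (≥20% BSA), with IGA ≥3. Plasma was sampled predose and 1, 2, 4, 8 and 24 h post-dose on Days 1 and 15, plus 7, 14 and 21 days after the last dose. Analysis was LC-MS/MS (LLOQ 0.100 ng/mL) with noncompartmental linear trapezoidal methods.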

DERMIS-2 = type: in vivo, human; settings: for Week 4 extrapolated AUC24, h*ng/mL / Week 8 extrapolated AUC24, h*ng/mL: predose concentration x 24, mean (SD)
Procedure, shortened: as §1

[5] = oral 500 µg; cited from earlier work
[6] = at 22 °C; cited from earlier work
[7] = cited from earlier work
[8] = age 6–11 years (N = 1), predose concentration x 24
[9] = age 12–17 years (N = 3), predose plasma (Ctrough), mean (SD)
[10] = age ≥ 18 years (N = 241), predose plasma (Ctrough), mean (SD)
[11] = multiple dosing of oral roflumilast 500 µg
[12] = age 6–11 years (N = 1), predose plasma (Ctrough)
[13] = age 12–17 years (N = 5), predose plasma (Ctrough), mean (SD)
[14] = age ≥ 18 years (N = 244), predose plasma (Ctrough), mean (SD)

With O=C(Nc1c(Cl)c[n+]([O-])cc1Cl)c1ccc(OC(F)F)c(OCC2CC2)c1 [roflumilast N-oxide] the “plasma concentration, mean (SD)” value (Phase I/IIa study [1]; roflumilast cream 0.15% (n = 21)) was 5.44 [4.95] ng/mL, the “plasma concentration, mean (SD)” value (Phase I/IIa study [1]; roflumilast cream 0.5% (n = 20)) was 6.52 [4.04] ng/mL and the “Week 8 extrapolated AUC24” value (DERMIS-1; [8]) was 103 ng·h/mL. The “Week 4 extrapolated AUC24, h*ng/mL” value (DERMIS-1; age 12–17 years (N = 3)) was 202 (91.2) h*ng/mL, the “Week 8 extrapolated AUC24, h*ng/mL” value (DERMIS-1; age 12–17 years (N = 3)) was 209 (132) h*ng/mL and the “Week 4 conc., ng/mL” value (DERMIS-1; [9]) was 8.42 (3.80) ng/mL. For the same compound, the “Week 8 conc., ng/mL” value (DERMIS-1; [9]) was 8.71 (5.49) ng/mL, the “Week 4 extrapolated AUC24, h*ng/mL” value (DERMIS-1; age ≥ 18 years (N = 241)) was 288 (310) h*ng/mL and the “Week 8 extrapolated AUC24, h*ng/mL” value (DERMIS-1; age ≥ 18 years (N = 241)) was 242 (290) h*ng/mL. For the same compound, the “Week 4 conc., ng/mL” value (DERMIS-1; [10]) was 11.8 (12.9) ng/mL, the “Week 8 conc.” value (DERMIS-1; [10]) was 9.86 ng/mL and 9.9 ng/mL and the “systemic exposure of roflumilast N-oxide relative to roflumilast” value ([2]; intravenous administration of roflumilast) was 7.4 times. For the same compound, the “peak plasma concentration (Cmax)” value [2, 11] was 21.7 ng/mL, the “systemic exposure of roflumilast N-oxide relative to roflumilast” value ([2]; oral administration of roflumilast) was 12.4 times and the elimination half-life [2] was 30 h. For the same compound, the “skin samples with measurable (quantifiable) level” value (from here on “skin samples with measurable”) (Phase I/IIa study [3]) was “only one sample”, the “skin samples with measurable” value (Phase I/IIa study [3]; listed as Roflumilast N-oxide) was “only one skin sample” and the “skin concentrations lower than circulating plasma concentrations” value (Phase I/IIa study [3]; skin LLOQ of 0.2 ng/g, cream 0.15% and 0.5%) was “at least 30 fold”. For the same compound, the “potency of N-oxide metabolite relative to roflumilast” value [4] was “threefold less potent”, the “steady state achieved by” value (Maximal usage PK study) was no more than 15 days and the “Tmax, h (min–max)” value (Maximal usage PK study; adolescents 12–17 years) was 16.5 (1.0–24.0) h. The “Tmax, h (min–max)” value (Maximal usage PK study; adults ≥18 years) was 12.9 (0–24) h, the “roflumilast N-oxide plasma concentrations relative to roflumilast concentrations” value (Maximal usage PK study; repeat daily topical roflumilast cream 0.3%, steady state) was “eightfold” and the “Week 4 extrapolated AUC24” value (DERMIS-2; [8]) was 576 ng·h/mL. For the same compound, the “Week 8 extrapolated AUC24” value (DERMIS-2; [8]) was 614 ng·h/mL, the “Week 4 conc.” value (DERMIS-2; [12]) was 24.0 ng/mL and the “Week 8 conc.” value (DERMIS-2; [12]) was 25.6 ng/mL. The “Week 4 extrapolated AUC24, h*ng/mL” value (DERMIS-2; age 12–17 years (N = 5)) was 84.6 (58.4) h*ng/mL, the “Week 8 extrapolated AUC24, h*ng/mL” value (DERMIS-2; age 12–17 years (N = 5)) was 161 (174) h*ng/mL and the “Week 4 conc., ng/mL” value (DERMIS-2; [13]) was 3.53 (2.44) ng/mL. The “Week 8 conc., ng/mL” value (DERMIS-2; [13]) was 6.72 (7.24) ng/mL, the “Week 4 extrapolated AUC24, h*ng/mL” value (DERMIS-2; age ≥ 18 years (N = 244)) was 294 (338) h*ng/mL and the “Week 8 extrapolated AUC24, h*ng/mL” value (DERMIS-2; age ≥ 18 years (N = 244)) was 249 (308) h*ng/mL. For the same compound, the “Week 4 conc., ng/mL” value (DERMIS-2; [14]) was 12.2 (14.1) ng/mL and the “Week 8 conc.” value (DERMIS-2; [14]) was 10.2 ng/mL.
Compound O=C(Nc1c(Cl)cncc1Cl)c1ccc(OC(F)F)c(OCC2CC2)c1 [roflumilast] has a concentration at 24 h (Phase I/IIa study [1]; 0.15 % cream) of 1.15 ng/mL, a concentration at 28 days (Phase I/IIa study [1]; 0.15 % cream) of 1.03 ng/mL and a concentration at 24 h (Phase I/IIa study [1]; 0.5 % cream) of 0.805 ng/mL. The concentration at 28 days (Phase I/IIa study [1]; 0.5 % cream) was 1.15 ng/mL, the “diarrhea (occurrence)” value [5] was 9.5% and the “nausea (occurrence)” value [5] was 4.7%. The “weight decreased (occurrence)” value [5] was 7.5%, the “Week 8 extrapolated AUC24, h*ng/mL” value (DERMIS-1; age ≥ 18 years (N = 241)) was 47.4 (58.3) h*ng/mL and the “Week 4 conc., ng/mL” value (DERMIS-1; [10]) was 2.05 (2.83) ng/mL. The oral bioavailability ([2]; 500 µg oral dose) was “approximately 79%”, the “time to absorption / peak levels after oral dose” value ([2]; 500 µg oral dose) was “about 1.25 h” and the “time to absorption / peak levels after oral dose” value ([2]; 500 µg oral dose, listed as Roflumilast) was 1 h. The “Cmax in COPD patients higher than in healthy volunteers” value [2, 11] was “about 6%”, the “peak plasma concentration (Cmax)” value [2, 11] was 6.01 ng/mL and the peak-to-trough ratio ([2]; oral administration) was “greater than 10”. For the same compound, the elimination half-life [2] was 17 to 30 h and 17 h, the “skin samples with measurable” value (Phase I/IIa study [3]) was “All but one sample” and the Kp at 24 h (Phase I/IIa study [3]; 0.15 % cream) was 126. The Kp at 24 h (Phase I/IIa study [3]; 0.5 % cream) was 61.8, the concentration at 24 h (Phase I/IIa study [3]; 0.15 % cream) was 84 ng/mL and the concentration at 28 days (Phase I/IIa study [3]; 0.15 % cream) was 120 ng/g. For the same compound, the concentration at 24 h (Phase I/IIa study [3]; 0.5 % cream) was 51 ng/mL, the concentration at 28 days (Phase I/IIa study [3]; 0.5 % cream) was 56.1 ng/g and the water solubility [6] was 0.52 to 0.56 µg/mL. For the same compound, the “steady state achieved by” value (Maximal usage PK study) was no more than 15 days, the “peak-to-trough ratio (plasma)” value (Maximal usage PK study; steady state (Day 15), topical roflumilast cream 0.3%) was 1.2 and the logP [7] was 3.53.
